Data from ChEMBL document CHEMBL1649571, “In vitro activity of TR-700, the active ingredient of the antibacterial prodrug TR-701, a novel oxazolidinone antibacterial agent” (2009).
In brackets after ≈: the same amount, converted by molar mass.

Legend:
Assay type in all cases: functional
Enterococcus faecalis [1] = experiment: Antibacterial activity against vancomycin-susceptible Enterococcus faecalis by CLSI M7-A7 broth microdilution method
Method in brief: (§1)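 Reference broth microdilution MIC under aerobic conditions on recent (2005–2008) clinical isolates from U.S. and non-U.S. sites. QC strains run alongside, required to fall within published CLSI ranges.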

Enterococcus faecalis [2] = experiment: Antibacterial activity against vancomycin-resistant Enterococcus faecalis by CLSI M7-A7 broth microdilution method; method in brief: as §1
Enterococcus faecium [3] = experiment: Antibacterial activity against vancomycin-susceptible Enterococcus faecium by CLSI M7-A7 broth microdilution method; method in brief: as §1
Enterococcus faecium [4] = experiment: Antibacterial activity against vancomycin-resistant Enterococcus faecium by CLSI M7-A7 broth microdilution method; method in brief: as §1
Streptococcus pneumoniae [5] = experiment: Antibacterial activity against penicillin-susceptible Streptococcus pneumoniae by CLSI M7-A7 broth microdilution method; method in brief: as §1
Streptococcus pneumoniae [6] = experiment: Antibacterial activity against penicillin-intermediate Streptococcus pneumoniae by CLSI M7-A7 broth microdilution method; method in brief: as §1
Streptococcus pneumoniae [7] = experiment: Antibacterial activity against penicillin-resistant Streptococcus pneumoniae by CLSI M7-A7 broth microdilution method; method in brief: as §1
Streptococcus pyogenes = experiment: Antibacterial activity against Streptococcus pyogenes by CLSI M7-A7 broth microdilution broth microdilution method; method in brief: as §1
Streptococcus agalactiae = experiment: Antibacterial activity against Streptococcus agalactiae by CLSI M7-A7 broth microdilution method; method in brief: as §1
Staphylococcus aureus [8] = experiment: Antibacterial activity against methicillin-susceptible Staphylococcus aureus by CLSI M7-A7 broth microdilution method; method in brief: as §1
Staphylococcus aureus [9] = experiment: Antibacterial activity against methicillin-resistant Staphylococcus aureus by CLSI M7-A7 broth microdilution method; method in brief: as §1
Staphylococcus aureus [10] = experiment: Antibacterial activity against community-acquired methicillin-resistant Staphylococcus aureus by CLSI M7-A7 broth microdilution method; method in brief: as §1
[11] = system: Staphylococcus epidermidis; experiment: Antibacterial activity against methicillin-susceptible Staphylococcus epidermidis by CLSI M7-A7 broth microdilution method
[12] = system: Staphylococcus epidermidis; experiment: Antibacterial activity against methicillin-resistant Staphylococcus epidermidis by CLSI M7-A7 broth microdilution method; method in brief: as §1
Haemophilus influenzae = experiment: Antibacterial activity against Haemophilus influenzae by CLSI M7-A7 broth microdilution method
Method in brief: (§2)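 Recent (2005 to 2008) clinical isolates from U.S. (80%) and non-U.S. (20%) sites. Aerobic MICs were determined by CLSI reference broth microdilution, with quality control strains checked against the published CLSI ranges.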

Moraxella catarrhalis = experiment: Antibacterial activity against Moraxella catarrhalis by CLSI M7-A7 broth microdilution method; method in brief: as §2
Bacteroides fragilis = experiment: Antibacterial activity against Bacteroides fragilis by CLSI M11-A7 agar dilution method
Method in brief: (§3)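 Recent (2005 to 2008) clinical isolates. Anaerobes grown 48 h in an anaerobic glove box, with inoculum suspensions made in prereduced broth inside the box. A Steers replicator stamped the inoculum onto drug-supplemented agar. After absorption, plates were incubated 48 h at 37°C, then removed from the box and the MIC read. QC strains were run against the CLSI ranges.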

Phocaeicola vulgatus = experiment: Antibacterial activity against Bacteroides vulgatus by CLSI M11-A7 agar dilution method; method in brief: as §3
[13] = system: Bacteroides thetaiotaomicron; experiment: Antibacterial activity against Bacteroides thetaiotaomicron by CLSI M11-A7 agar dilution method; method in brief: as §3
Bacteroides ovatus = experiment: Antibacterial activity against Bacteroides ovatus by CLSI M11-A7 agar dilution method; method in brief: as §3
Clostridium perfringens = experiment: Antibacterial activity against Clostridium perfringens by CLSI M11-A7 agar dilution method
Method in brief: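 Reference agar dilution MIC on recent (2005–2008) clinical isolates. Cultures grown 48 h in an anaerobic glove box; inoculum suspended in prereduced broth inside the box and stamped by Steers replicator onto drug-supplemented agar. Plates incubated 48 h at 37°C before MIC reading. QC strains run alongside, required to fall within CLSI ranges.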

[14] = system: Peptostreptococcus anaerobius; experiment: Antibacterial activity against Peptostreptococcus anaerobius by CLSI M11-A7 agar dilution method; method in brief: as §3
Parvimonas micra = experiment: Antibacterial activity against Peptostreptococcus micros by CLSI M11-A7 agar dilution method; method in brief: as §3
[15] = system: Porphyromonas asaccharolytica; experiment: Antibacterial activity against Porphyromonas asaccharolytica by CLSI M11-A7 agar dilution method; method in brief: as §3
Prevotella sp. = experiment: Antibacterial activity against Prevotella sp. by CLSI M11-A7 agar dilution method; method in brief: as §3

CN[C@H](CC(C)C)C(=O)N[C@H]1C(=O)N[C@@H](CC(N)=O)C(=O)N[C@H]2C(=O)N[C@H]3C(=O)N[C@H](C(=O)N[C@H](C(=O)O)c4cc(O)cc(O)c4-c4cc3ccc4O)[C@H](O)c3ccc(c(Cl)c3)Oc3cc2cc(c3O[C@@H]2O[C@H](CO)[C@@H](O)[C@H](O)[C@H]2O[C@H]2C[C@](C)(N)[C@H](O)[C@H](C)O2)Oc2ccc(cc2Cl)[C@H]1O [VANCOMYCIN]
MIC50 (Enterococcus faecalis [1]): 1 µg/mL (≈ 0.69 µM) | MIC90 (Enterococcus faecalis [1]): 2 µg/mL (≈ 1.38 µM) | MIC50 (Enterococcus faecalis [2]): > 32 µg/mL | MIC90 (Enterococcus faecalis [2]): > 32 µg/mL | MIC50 (Enterococcus faecium [3]): 1 µg/mL (≈ 0.69 µM) | MIC90 (Enterococcus faecium [3]): 1 µg/mL (≈ 0.69 µM) | MIC50 (Enterococcus faecium [4]): > 32 µg/mL | MIC90 (Enterococcus faecium [4]): > 32 µg/mL | MIC50 (Streptococcus pneumoniae [5]): 0.25 µg/mL (≈ 0.173 µM) | MIC90 (Streptococcus pneumoniae [5]): 0.5 µg/mL (≈ 0.345 µM) | MIC (Streptococcus pneumoniae [6]): 0.25 µg/mL (≈ 0.173 µM) | MIC50 (Streptococcus pneumoniae [6]): 0.25 µg/mL (≈ 0.173 µM) | MIC90 (Streptococcus pneumoniae [6]): 0.5 µg/mL (≈ 0.345 µM) | MIC50 (Streptococcus pneumoniae [7]): 0.25 µg/mL (≈ 0.173 µM) | MIC90 (Streptococcus pneumoniae [7]): 0.5 µg/mL (≈ 0.345 µM) | MIC50 (Streptococcus pyogenes): 0.5 µg/mL (≈ 0.345 µM) | MIC90 (Streptococcus pyogenes): 0.5 µg/mL (≈ 0.345 µM) | MIC50 (Streptococcus agalactiae): 0.5 µg/mL (≈ 0.345 µM) | MIC90 (Streptococcus agalactiae): 0.5 µg/mL (≈ 0.345 µM) | MIC50 (Staphylococcus aureus [8]): 1 µg/mL (≈ 0.69 µM) | MIC90 (Staphylococcus aureus [8]): 1 µg/mL (≈ 0.69 µM) | MIC50 (Staphylococcus aureus [9]): 1 µg/mL (≈ 0.69 µM) | MIC90 (Staphylococcus aureus [9]): 1 µg/mL (≈ 0.69 µM) | MIC50 (Staphylococcus aureus [10]): 4 µg/mL (≈ 2.76 µM) | MIC90 (Staphylococcus aureus [10]): 4 µg/mL (≈ 2.76 µM) | MIC50 [11]: 2 µg/mL (≈ 1.38 µM) | MIC90 [11]: 2 µg/mL (≈ 1.38 µM) | MIC50 [12]: 2 µg/mL (≈ 1.38 µM) | MIC90 [12]: 2 µg/mL (≈ 1.38 µM)

CC(=O)NC[C@H]1CN(c2ccc(N3CCOCC3)c(F)c2)C(=O)O1 [LINEZOLID]
MIC50 (Enterococcus faecalis [1]): 2 µg/mL (≈ 5.93 µM) | MIC90 (Enterococcus faecalis [1]): 2 µg/mL (≈ 5.93 µM) | MIC50 (Enterococcus faecalis [2]): 2 µg/mL (≈ 5.93 µM) | MIC90 (Enterococcus faecalis [2]): 2 µg/mL (≈ 5.93 µM) | MIC50 (Enterococcus faecium [3]): 2 µg/mL (≈ 5.93 µM) | MIC90 (Enterococcus faecium [3]): 4 µg/mL (≈ 11.9 µM) | MIC50 (Enterococcus faecium [4]): 2 µg/mL (≈ 5.93 µM) | MIC90 (Enterococcus faecium [4]): 2 µg/mL (≈ 5.93 µM) | MIC50 (Streptococcus pneumoniae [5]): 1 µg/mL (≈ 2.96 µM) | MIC90 (Streptococcus pneumoniae [5]): 1 µg/mL (≈ 2.96 µM) | MIC50 (Streptococcus pneumoniae [6]): 1 µg/mL (≈ 2.96 µM) | MIC90 (Streptococcus pneumoniae [6]): 1 µg/mL (≈ 2.96 µM) | MIC50 (Streptococcus pneumoniae [7]): 1 µg/mL (≈ 2.96 µM) | MIC90 (Streptococcus pneumoniae [7]): 1 µg/mL (≈ 2.96 µM) | MIC50 (Streptococcus pyogenes): 1 µg/mL (≈ 2.96 µM) | MIC90 (Streptococcus pyogenes): 2 µg/mL (≈ 5.93 µM) | MIC50 (Streptococcus agalactiae): 2 µg/mL (≈ 5.93 µM) | MIC90 (Streptococcus agalactiae): 2 µg/mL (≈ 5.93 µM) | MIC50 (Haemophilus influenzae): 16 µg/mL (≈ 47.4 µM) | MIC90 (Haemophilus influenzae): 32 µg/mL (≈ 94.9 µM) | MIC50 (Moraxella catarrhalis): 8 µg/mL (≈ 23.7 µM) | MIC90 (Moraxella catarrhalis): 8 µg/mL (≈ 23.7 µM) | MIC (Bacteroides fragilis): 4 µg/mL (≈ 11.9 µM) | MIC50 (Bacteroides fragilis): 4 µg/mL (≈ 11.9 µM) | MIC90 (Bacteroides fragilis): 4 µg/mL (≈ 11.9 µM) | MIC (Phocaeicola vulgatus): 2 µg/mL (≈ 5.93 µM) | MIC50 (Phocaeicola vulgatus): 2 µg/mL (≈ 5.93 µM) | MIC90 (Phocaeicola vulgatus): 4 µg/mL (≈ 11.9 µM) | MIC [13]: 4 µg/mL (≈ 11.9 µM) | MIC50 [13]: 4 µg/mL (≈ 11.9 µM) | MIC90 [13]: 8 µg/mL (≈ 23.7 µM) | MIC50 (Bacteroides ovatus): 8 µg/mL (≈ 23.7 µM) | MIC90 (Bacteroides ovatus): 8 µg/mL (≈ 23.7 µM) | MIC50 (Clostridium perfringens): 2 µg/mL (≈ 5.93 µM) | MIC90 (Clostridium perfringens): 4 µg/mL (≈ 11.9 µM) | MIC50 [14]: 1 µg/mL (≈ 2.96 µM) | MIC90 [14]: 2 µg/mL (≈ 5.93 µM) | MIC50 (Parvimonas micra): 1 µg/mL (≈ 2.96 µM) | MIC90 (Parvimonas micra): 2 µg/mL (≈ 5.93 µM) | MIC50 [15]: 1 µg/mL (≈ 2.96 µM) | MIC90 [15]: 2 µg/mL (≈ 5.93 µM) | MIC50 (Prevotella sp.): 2 µg/mL (≈ 5.93 µM) | MIC90 (Prevotella sp.): 4 µg/mL (≈ 11.9 µM) | MIC50 (Staphylococcus aureus [8]): 2 µg/mL (≈ 5.93 µM) | MIC90 (Staphylococcus aureus [8]): 4 µg/mL (≈ 11.9 µM) | MIC50 (Staphylococcus aureus [9]): 2 µg/mL (≈ 5.93 µM) | MIC90 (Staphylococcus aureus [9]): 4 µg/mL (≈ 11.9 µM) | MIC50 (Staphylococcus aureus [10]): 2 µg/mL (≈ 5.93 µM) | MIC90 (Staphylococcus aureus [10]): 4 µg/mL (≈ 11.9 µM) | MIC50 [11]: 1 µg/mL (≈ 2.96 µM) | MIC90 [11]: 2 µg/mL (≈ 5.93 µM) | MIC50 [12]: 1 µg/mL (≈ 2.96 µM) | MIC90 [12]: 2 µg/mL (≈ 5.93 µM)

Cc1ncc([N+](=O)[O-])n1CCO [METRONIDAZOLE]
MIC50 (Bacteroides fragilis): 0.12 µg/mL (≈ 0.701 µM) | MIC90 (Bacteroides fragilis): 1 µg/mL (≈ 5.84 µM) | MIC50 (Phocaeicola vulgatus): 0.25 µg/mL (≈ 1.46 µM) | MIC90 (Phocaeicola vulgatus): 0.25 µg/mL (≈ 1.46 µM) | MIC50 [13]: 1 µg/mL (≈ 5.84 µM) | MIC90 [13]: 1 µg/mL (≈ 5.84 µM) | MIC50 (Bacteroides ovatus): 1 µg/mL (≈ 5.84 µM) | MIC90 (Bacteroides ovatus): 1 µg/mL (≈ 5.84 µM) | MIC50 (Clostridium perfringens): 1 µg/mL (≈ 5.84 µM) | MIC90 (Clostridium perfringens): > 32 µg/mL | MIC50 [14]: 0.5 µg/mL (≈ 2.92 µM) | MIC90 [14]: 1 µg/mL (≈ 5.84 µM) | MIC (Parvimonas micra): ≤ 0.06 µg/mL | MIC50 (Parvimonas micra): ≤ 0.06 µg/mL | MIC90 (Parvimonas micra): > 32 µg/mL | MIC50 [15]: 1 µg/mL (≈ 5.84 µM) | MIC90 [15]: 1 µg/mL (≈ 5.84 µM) | MIC50 (Prevotella sp.): 0.5 µg/mL (≈ 2.92 µM) | MIC90 (Prevotella sp.): > 32 µg/mL
